Converted amounts (≈) assume the structure as drawn. The source made the active and inactive calls. No cut-off for these calls is given here.
Columns and labels:
[1] = biological target: Receptor-type tyrosine-protein kinase FLT3 (Homo sapiens) (UniProt P36888); assay: Inhibition of recombinant human Flt3 (564 to end residues) at 10 uM using EAIYAAPFAKKK as substrate measured after 40 mins in presence of [gamma33P]ATP by scintillation counting method
[2] = system: Serine/threonine-protein kinase Sgk2 (Homo sapiens), Q9HBY8 [S416D]; assay: Inhibition of recombinant human SGK2 S416D mutant (54 to end residues) at 10 uM using GRPRTSSFAEGKK as substrate measured after 40 mins in presence of [gamma33P]ATP by scintillation counting method
[3] = biological target: Mitogen-activated protein kinase kinase kinase 9 (Homo sapiens) (UniProt P80192); assay: Inhibition of recombinant human MLK1 (134 to 414 residues) at 10 uM using casein as substrate measured after 40 mins in presence of [gamma33P]ATP by scintillation counting method
[4] = biological target: Calcium/calmodulin-dependent protein kinase type II subunit gamma (Homo sapiens) (UniProt Q13555); assay: Inhibition of recombinant full-length human CaMK2gamma (1 to 330 residues) at 10 uM using calmodulin as substrate measured after 40 mins in presence of [gamma33P]ATP by scintillation counting method
Sequence of Calcium/calmodulin-dependent protein kinase type II subunit gamma (Homo sapiens) (Q13555 whole entry, the tested form may be a part): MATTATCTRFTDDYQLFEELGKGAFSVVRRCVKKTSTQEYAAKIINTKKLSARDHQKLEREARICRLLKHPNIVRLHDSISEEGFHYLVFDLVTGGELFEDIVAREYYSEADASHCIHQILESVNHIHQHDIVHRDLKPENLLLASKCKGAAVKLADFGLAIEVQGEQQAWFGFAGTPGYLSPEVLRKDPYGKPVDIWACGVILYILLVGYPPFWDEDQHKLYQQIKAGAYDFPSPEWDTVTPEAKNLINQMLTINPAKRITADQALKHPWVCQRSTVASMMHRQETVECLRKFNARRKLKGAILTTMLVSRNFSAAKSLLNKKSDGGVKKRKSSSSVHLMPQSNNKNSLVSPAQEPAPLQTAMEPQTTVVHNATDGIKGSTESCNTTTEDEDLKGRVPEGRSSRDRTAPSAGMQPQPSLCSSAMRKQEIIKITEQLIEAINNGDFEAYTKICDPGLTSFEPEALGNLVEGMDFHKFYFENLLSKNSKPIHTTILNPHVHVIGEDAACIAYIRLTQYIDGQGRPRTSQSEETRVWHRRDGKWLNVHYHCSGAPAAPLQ

[5] = species: Mus musculus; assay: Inhibition of recombinant full-length mouse PI3K p110alpha/p85alpha H1047R mutant at 10 uM using phosphatidylinositol-4, 5-bisphosphate as substrate measured after 40 mins by HTRF assay
[6] = biological target: Activated CDC42 kinase 1 (Homo sapiens) (UniProt Q07912); assay: Inhibition of recombinant human ACK1 (1 to 389 residues) at 10 uM using EFPIYDFLPAKKK as substrate measured after 40 mins in presence of [gamma33P]ATP by scintillation counting method
Sequence of Activated CDC42 kinase 1 (Homo sapiens) (Q07912 whole entry, looked up, the tested form may be a part): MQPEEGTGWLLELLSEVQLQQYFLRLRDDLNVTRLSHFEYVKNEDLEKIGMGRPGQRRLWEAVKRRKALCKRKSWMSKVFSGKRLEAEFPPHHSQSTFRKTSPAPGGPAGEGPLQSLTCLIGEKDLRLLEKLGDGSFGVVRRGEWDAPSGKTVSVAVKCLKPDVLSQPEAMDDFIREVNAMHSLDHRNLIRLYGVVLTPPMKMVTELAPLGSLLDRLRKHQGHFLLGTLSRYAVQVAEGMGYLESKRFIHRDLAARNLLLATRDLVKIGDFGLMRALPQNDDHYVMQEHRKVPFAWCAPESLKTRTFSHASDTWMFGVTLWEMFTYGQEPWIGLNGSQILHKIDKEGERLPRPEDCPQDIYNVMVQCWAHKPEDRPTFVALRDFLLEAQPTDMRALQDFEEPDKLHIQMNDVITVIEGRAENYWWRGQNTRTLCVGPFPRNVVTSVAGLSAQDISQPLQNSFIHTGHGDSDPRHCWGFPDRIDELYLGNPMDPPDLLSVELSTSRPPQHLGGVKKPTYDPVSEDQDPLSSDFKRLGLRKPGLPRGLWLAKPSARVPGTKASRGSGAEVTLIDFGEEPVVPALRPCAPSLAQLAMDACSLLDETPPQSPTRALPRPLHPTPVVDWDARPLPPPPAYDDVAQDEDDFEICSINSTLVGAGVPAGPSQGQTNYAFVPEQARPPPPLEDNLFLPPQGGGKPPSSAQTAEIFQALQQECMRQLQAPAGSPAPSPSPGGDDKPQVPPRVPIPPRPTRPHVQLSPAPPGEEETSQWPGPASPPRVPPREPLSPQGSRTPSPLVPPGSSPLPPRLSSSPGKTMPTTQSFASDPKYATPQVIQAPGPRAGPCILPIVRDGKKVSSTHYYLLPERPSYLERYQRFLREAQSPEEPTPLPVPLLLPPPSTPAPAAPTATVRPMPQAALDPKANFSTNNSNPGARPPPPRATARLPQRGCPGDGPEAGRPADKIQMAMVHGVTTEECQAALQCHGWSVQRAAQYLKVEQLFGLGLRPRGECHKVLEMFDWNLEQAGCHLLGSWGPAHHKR

[7] = biological target: Peregrin (Homo sapiens) (UniProt P55201); assay: Binding affinity to human N-terminal His-tagged BRPF1 assessed as change in melting temperature at 10 uM by SYPRO orange dye-based fluorescence assay
In short: (§1)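 Thermal shift with His-tagged human bromodomain at 2 μM final in 10 mM HEPES pH 7.5, 500 mM NaCl. Compound at 10 μM final with 0.1% DMSO; SYPRO Orange at 1:1000. Equilibrated 3 min at 25 °C, then heated from 25 to 95 °C at 1 °C/min. Melting temperature shift taken from fluorescence; at least duplicate.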

[8] = biological target: Transcription initiation factor TFIID subunit 1 (Homo sapiens) (UniProt P21675); assay: Binding affinity to human N-terminal His-tagged TAF1 bromodomain1 assessed as change in melting temperature at 10 uM by SYPRO orange dye-based fluorescence assay; in short: as §1
[9] = biological target: Dual specificity protein kinase CLK2 (Homo sapiens) (UniProt P49760); assay: Inhibition of recombinant human CLK2 (138 to end residues) at 10 uM using YRRAAVPPSPSLSRHSSPHQS(p)EDEEE as substrate measured after 40 mins in presence of [gamma33P]ATP by scintillation counting method
Sequence of Dual specificity protein kinase CLK2 (Homo sapiens) (P49760 whole entry, looked up, the tested form may be a part): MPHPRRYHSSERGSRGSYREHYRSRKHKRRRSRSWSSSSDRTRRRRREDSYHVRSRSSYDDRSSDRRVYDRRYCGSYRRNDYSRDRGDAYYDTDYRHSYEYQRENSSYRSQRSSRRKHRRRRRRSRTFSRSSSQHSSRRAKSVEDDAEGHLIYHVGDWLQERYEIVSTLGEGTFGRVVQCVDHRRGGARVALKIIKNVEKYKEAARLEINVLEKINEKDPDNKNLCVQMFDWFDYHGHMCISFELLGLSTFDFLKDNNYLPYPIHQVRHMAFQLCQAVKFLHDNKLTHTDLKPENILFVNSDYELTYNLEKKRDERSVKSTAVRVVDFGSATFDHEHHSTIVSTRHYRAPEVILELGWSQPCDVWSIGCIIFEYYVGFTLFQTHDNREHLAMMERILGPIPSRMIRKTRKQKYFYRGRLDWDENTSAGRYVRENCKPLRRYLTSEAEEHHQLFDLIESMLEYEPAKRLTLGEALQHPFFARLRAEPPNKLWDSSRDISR

[10] = biological target: STE20-like serine/threonine-protein kinase (Homo sapiens) (UniProt Q9H2G2); assay: Inhibition of human SLK (1 to 373 residues) using RLGRDKYKTLRQIRQ as substrate measured after 40 mins in presence of [gamma33P]ATP by scintillation counting method
In short: (§2)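 Kinase panel of 422 kinases screened by Eurofins KinaseProfiler at a single test-compound concentration of 10 µM.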

[11] = biological target: CDK6/cyclin D3 (Homo sapiens) (UniProt P30281+Q00534); assay: Inhibition of recombinant full-length human CDK6/cyclin D3 at 10 uM using histone H1 as substrate measured after 40 mins in presence of [gamma33P]ATP by scintillation counting method; assay type: protein-complex assay
[12] = Aqueous solubility of the compound by HPLC analysis; assay type: physicochemical; settings: buffer
In short: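 Measured by HPLC on a C18 reversed-phase column.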

[13] = biological target: ALK tyrosine kinase receptor (Homo sapiens) (UniProt Q9UM73); assay: Inhibition of recombinant human ALK (1058 to end residues) at 10 uM using KKKSPGEYVNIEF as substrate measured after 40 mins in presence of [gamma33P]ATP by scintillation counting method
Sequence of ALK tyrosine kinase receptor (Homo sapiens) (Q9UM73 19-1620 limits assumed): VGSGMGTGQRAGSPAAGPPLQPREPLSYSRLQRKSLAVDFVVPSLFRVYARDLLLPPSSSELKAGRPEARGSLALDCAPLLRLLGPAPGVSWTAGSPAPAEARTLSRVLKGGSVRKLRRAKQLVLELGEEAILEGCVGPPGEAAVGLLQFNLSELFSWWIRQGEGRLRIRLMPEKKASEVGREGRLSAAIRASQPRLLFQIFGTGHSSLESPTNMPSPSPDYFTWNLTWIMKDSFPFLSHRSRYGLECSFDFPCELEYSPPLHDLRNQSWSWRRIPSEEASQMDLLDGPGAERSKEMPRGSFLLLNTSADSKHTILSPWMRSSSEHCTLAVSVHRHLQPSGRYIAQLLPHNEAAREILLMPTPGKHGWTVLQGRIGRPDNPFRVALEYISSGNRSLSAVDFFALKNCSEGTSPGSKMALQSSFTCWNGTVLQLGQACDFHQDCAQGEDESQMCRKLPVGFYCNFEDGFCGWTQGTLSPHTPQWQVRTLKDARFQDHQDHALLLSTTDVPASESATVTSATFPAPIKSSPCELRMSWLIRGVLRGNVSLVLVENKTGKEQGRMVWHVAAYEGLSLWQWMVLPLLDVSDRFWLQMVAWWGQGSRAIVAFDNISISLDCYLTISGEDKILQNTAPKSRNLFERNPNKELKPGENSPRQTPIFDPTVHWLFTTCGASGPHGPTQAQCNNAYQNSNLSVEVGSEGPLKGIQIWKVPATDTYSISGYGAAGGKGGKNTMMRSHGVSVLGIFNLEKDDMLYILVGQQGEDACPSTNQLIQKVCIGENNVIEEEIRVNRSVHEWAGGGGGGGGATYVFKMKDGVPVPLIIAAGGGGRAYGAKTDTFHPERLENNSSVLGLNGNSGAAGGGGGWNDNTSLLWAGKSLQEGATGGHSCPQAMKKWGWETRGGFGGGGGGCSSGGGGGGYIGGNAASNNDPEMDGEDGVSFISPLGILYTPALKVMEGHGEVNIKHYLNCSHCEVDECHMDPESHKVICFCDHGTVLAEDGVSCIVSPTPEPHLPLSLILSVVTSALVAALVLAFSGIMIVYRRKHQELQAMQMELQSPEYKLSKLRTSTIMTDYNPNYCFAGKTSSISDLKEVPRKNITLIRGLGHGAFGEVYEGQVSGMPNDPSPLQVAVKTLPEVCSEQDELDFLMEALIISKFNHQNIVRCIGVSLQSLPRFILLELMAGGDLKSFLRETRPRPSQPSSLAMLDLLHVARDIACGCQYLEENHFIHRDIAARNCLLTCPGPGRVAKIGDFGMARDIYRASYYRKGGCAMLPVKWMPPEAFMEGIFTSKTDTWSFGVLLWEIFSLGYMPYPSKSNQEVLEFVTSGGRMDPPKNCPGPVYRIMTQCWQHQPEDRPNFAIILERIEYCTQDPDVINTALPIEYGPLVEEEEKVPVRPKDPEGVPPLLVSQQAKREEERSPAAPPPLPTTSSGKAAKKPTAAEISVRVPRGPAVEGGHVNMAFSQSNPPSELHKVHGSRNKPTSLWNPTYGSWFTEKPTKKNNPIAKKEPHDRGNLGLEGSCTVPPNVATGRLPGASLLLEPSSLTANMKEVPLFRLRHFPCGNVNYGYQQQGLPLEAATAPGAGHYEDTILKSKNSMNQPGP

[14] = biological target: Bromodomain and PHD finger-containing protein 3 (Homo sapiens) (UniProt Q9ULD4); assay: Binding affinity to human partial length BRPF3 (E588 to G701 residues) expressed in bacterial expression system at 1 uM by BROMOscan assay
In short: (§3)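 BROMOscan bromodomain cross-screen run by an outside service, compound at 1 µM against 32 recombinant bromodomains. Binding given as percent of control.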

[15] = biological target: E3 ubiquitin-protein ligase TRIM33 (Homo sapiens) (UniProt Q9UPN9); assay: Binding affinity to human partial length TRIM33 (D882 to A1087 residues) expressed in bacterial expression system at 1 uM by BROMOscan assay; in short: as §3
[16] = system: Proto-oncogene tyrosine-protein kinase Src (Homo sapiens), P12931 [T341M]; assay: Inhibition of recombinant full-length human Src T341M mutant at 10 uM using GGEEEEYFELVKKKK as substrate measured after 40 mins in presence of [gamma33P]ATP by scintillation counting method
Sequence of Proto-oncogene tyrosine-protein kinase Src (Homo sapiens), P12931 [T341M] (P12931 whole entry T341M, looked up): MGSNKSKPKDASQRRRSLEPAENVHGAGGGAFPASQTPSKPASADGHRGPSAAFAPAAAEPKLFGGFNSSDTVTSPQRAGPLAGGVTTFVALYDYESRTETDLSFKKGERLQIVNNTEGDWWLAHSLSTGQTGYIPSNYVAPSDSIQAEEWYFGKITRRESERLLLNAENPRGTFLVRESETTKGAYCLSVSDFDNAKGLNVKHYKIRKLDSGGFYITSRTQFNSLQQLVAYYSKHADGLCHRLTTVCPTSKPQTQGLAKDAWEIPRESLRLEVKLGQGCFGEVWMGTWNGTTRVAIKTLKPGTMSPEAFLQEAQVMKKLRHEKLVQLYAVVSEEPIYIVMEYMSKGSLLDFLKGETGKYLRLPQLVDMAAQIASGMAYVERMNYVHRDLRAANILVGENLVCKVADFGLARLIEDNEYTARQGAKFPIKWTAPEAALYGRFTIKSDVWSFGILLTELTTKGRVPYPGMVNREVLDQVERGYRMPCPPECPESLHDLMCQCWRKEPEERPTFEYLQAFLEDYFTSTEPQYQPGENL

[17] = biological target: Calcium/calmodulin-dependent protein kinase type II subunit delta (Homo sapiens) (UniProt Q13557); assay: Inhibition of recombinant full-length human CaMK2delta at 10 uM using calmodulin as substrate measured after 40 mins in presence of [gamma33P]ATP by scintillation counting method
Sequence of Calcium/calmodulin-dependent protein kinase type II subunit delta (Homo sapiens) (Q13557 whole entry): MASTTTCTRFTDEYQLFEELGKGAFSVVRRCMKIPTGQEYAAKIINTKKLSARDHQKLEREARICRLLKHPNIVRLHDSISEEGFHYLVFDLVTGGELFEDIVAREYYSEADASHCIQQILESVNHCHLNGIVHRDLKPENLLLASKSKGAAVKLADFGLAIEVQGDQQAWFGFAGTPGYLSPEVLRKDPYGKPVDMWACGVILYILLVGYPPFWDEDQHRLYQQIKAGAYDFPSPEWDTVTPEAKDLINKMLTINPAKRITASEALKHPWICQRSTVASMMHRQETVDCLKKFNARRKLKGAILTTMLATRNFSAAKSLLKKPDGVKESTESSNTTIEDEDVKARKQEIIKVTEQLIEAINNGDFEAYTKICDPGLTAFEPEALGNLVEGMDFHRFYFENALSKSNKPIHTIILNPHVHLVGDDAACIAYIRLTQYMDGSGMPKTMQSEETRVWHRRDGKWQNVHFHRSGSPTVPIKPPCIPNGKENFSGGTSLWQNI

[18] = biological target: CDK17/Cyclin-Y (Homo sapiens) (UniProt Q00537+Q8ND76); assay: Inhibition of human CDK17/cyclinY at 10 uM using PKSPKARKKL as substrate measured after 120 mins in presence of [gamma33P]ATP by scintillation counting method; assay type: protein-complex assay; in short: as §2
[19] = system: Mast/stem cell growth factor receptor Kit (Homo sapiens), P10721 [D816V]; assay: Inhibition of recombinant human c-Kit D816V mutant (544 to end residues) at 10 uM using poly(Glu, Tyr) 4:1 as substrate measured after 40 mins in presence of [gamma33P]ATP by scintillation counting method
[20] = biological target: Bromodomain-containing protein 2 (Homo sapiens) (UniProt P25440); assay: Binding affinity to human partial length BRD2 bromodomain 1 long isoform (K71 to N194 residues) expressed in bacterial expression system at 1 uM by BROMOscan assay; in short: as §3
[21] = Clearance in human liver microsomes at 1 uM in presence of NADPH by LC-MS analysis; assay type: ADME, Microsome; settings: read-out: CLH
In short: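 Compound at 1 μM with 0.5 mg/mL human liver microsomes and 1 mM NADPH; sampled at 0, 5, 15, 30 and 45 min, stopped with acetonitrile, then centrifuged.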

[22] = biological target: Tyrosine-protein kinase Srms (Homo sapiens) (UniProt Q9H3Y6); assay: Inhibition of human SRMS at 10 uM by radiometric method; in short: as §2
[23] = biological target: Serine/threonine-protein kinase 32B (Homo sapiens) (UniProt Q9NY57); assay: Inhibition of recombinant full-length human STK32B at 10 uM using casein as substrate measured after 120 mins in presence of [gamma33P]ATP by scintillation counting method

## CN1C[C@H](Nc2nc3cc[nH]c3c(=O)n2C)C[C@H](c2ccc3c(c2)OCCO3)C1
[1]
  inhibition: inactive
[2]
  inhibition: inactive
[3]
  inhibition: inactive
[4]
  inhibition: inactive
[5]
  inhibition: inactive
[6]
  inhibition: inactive
[7]
  ΔTm: 2.6 °C
[8]
  ΔTm: 0.2 °C
[9]
  inhibition: inactive
[10]
  inhibition: inactive
[11]
  inhibition: inactive
[12]
  solubility: 480 µM (≈ 190 µg/mL)
[13]
  inhibition: inactive
[14]
  Activity: Active
[15]
  Activity: inactive
[16]
  inhibition: inactive
[17]
  inhibition: inactive
[18]
  inhibition: inactive
[19]
  inhibition: inactive
[20]
  Activity: inactive
[21]
  CLint scaled at 1 µM: 45 mL/min/kg
[22]
  inhibition: inactive
[23]
  inhibition: inactive

Source: ChEMBL document CHEMBL4350961, “Discovery of Pyrrolo[3,2- d]pyrimidin-4-one Derivatives as a New Class of Potent and Cell-Active Inhibitors of P300/CBP-Associated Factor Bromodomain” (J Med Chem, 2019)
